For series [1], the system named is Rattus norvegicus. As to the kind of experiment: Antiallodynic activity in SNE-induced mechanical allodynia naive Sprague-Dawley rat model assessed as reversible […] in hindpaw ipsilateral withdrawal threshold at 0.3 mg/kg, ip preincubated for 3 hrs followed by SNE addition. The class given is functional, organism-based. The method, boiled down:
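Male Sprague–Dawley rats received unilateral sciatic nerve entrapment. Testing began 8 days post-surgery at 3-day intervals, dosed ip in DMSO/Cremophor EL/saline. Hindpaw withdrawal threshold (g) was read with a digital von Frey meter, 4 readings per paw at 30 s spacing, averaged. Reads were taken 1 h before and 3, 6, 24 and 48 h after dosing; n = 8; blinded; one-way RM ANOVA.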

Series [2] can be described thus: Efflux ratio of permeability in MDCK cells expressing mdr1 at 10 uM by mass spectroscopic analysis. The class given is ADME, cell-based, Canis lupus familiaris. The following applies: dog. In short, it runs like this: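 MDCK-mdr1 monolayers were grown 4 days on Transwell filters in DMEM/F12 with 10% FBS. Compound (10 μM) was added apically in HBSS with 25 mM D-glucose, HEPES pH 7.4, and incubated 1 h at 37 °C. Apical and basal samples were quantified by LC-MS/MS (MRM). Values are the average of 2–3 measurements.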

For series [3], the target named is T1, Cannabinoid receptor 1 (Homo sapiens, UniProt P21554). As to the kind of experiment: Agonist activity at human CB1R expressed in CHO cells by Ca2+ flux assay. The class given is functional, cell-based. In short, it runs like this: (§1)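 CHO cells stably co-expressing human CB1 or CB2 with Gαq16 were seeded at 40000/well and grown 24 h at 37 °C. They were loaded 1 h at 37 °C with Fluo-4 AM (2 μM final) in HBSS/20 mM HEPES/1% BSA/probenecid. Agonist was added after ~17 s baseline, and fluorescence (ex 488/em 525) was read each 1 s for 60 s. Runs were done 3–6 times; mean ± SEM.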
For orientation: Calcium flux is commonly read through the fluorescence of an indicator in the cells.

The target of series [4] is T2, Cannabinoid receptor 2 (Homo sapiens, UniProt P34972). As to the kind of experiment: Agonist activity at human CB2R expressed in CHO cells by Ca2+ flux assay. The class given is functional, cell-based. In short, it runs like this:
as §1

Series [5] in a line: Metabolic stability in Sprague-Dawley rat plasma assessed as compound remaining at 10 uM measured at 1 hr by LC/MS analysis. The class given is ADME, cell-free. In short, it runs like this: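 Compound (10 μM final, from 1 mM ethanol stock) was incubated in male Sprague–Dawley rat plasma at 37 °C. Aliquots taken at 0, 30 and 60 min were extracted with 3 volumes methanol and centrifuged. Supernatants were analysed by LC/MS.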

Series [6] can be described thus: Metabolic stability in Sprague-Dawley rat liver S9 fraction assessed as compound remaining at 10 uM measured at 1 hr by LC/MS analysis. The class given is ADME, subcellular. The following applies: s9, 1 h. In short, it runs like this: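 Compound (10 μM final, from 1 mM ethanol stock) was incubated at 37 °C in male Sprague–Dawley rat liver S9 (1 mg protein/mL). The mix held an NADPH-regenerating system (1 mM NADP, 5 mM glucose 6-phosphate, 1 U/mL G6PDH) in 50 mM KPO4 pH 7.4 with 3 mM MgCl2, preincubated 5 min. Samples at 0–120 min were methanol-extracted and analysed by LC/MS.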

Series [7] deals with T1, Cannabinoid receptor 1. As to the kind of experiment: Displacement of [3H]-CP55940 from human CB1 receptor. The method, boiled down: (§2)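 Radioligand displacement used [3H]-CP55940 as tracer in heterologous competition binding. Unlabeled reference ligands defined nonspecific binding. Ki was calculated by Cheng–Prusoff.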
(In general: Displacement assays read how much labelled ligand stays bound in the presence of the test substance.)

For series [8], the system named is Rattus norvegicus. As to the kind of experiment: Analgesic activity in naive Sprague-Dawley rat assessed as increase in tail flick latency at 0.3 mg/kg, ip up to 48 hrs by tail-flick assay. The series is classed as functional, organism-based. The method, boiled down:
(§3)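 Naïve male Sprague–Dawley rats were dosed ip (DMSO/Cremophor EL/saline) or by gavage (DMSO in 20% condensed milk). Radiant heat was aimed 3 cm from the tail tip and latency timed by photocell. Baseline was set to ~5–7 s with a 25 s cutoff. Testing ran 1 h pre-dose and up to 48 h after. Peak effect was taken minus vehicle; n = 6–8; blinded.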

The subject of series [9] is Rattus norvegicus. As to the kind of experiment: Analgesic activity in naive Sprague-Dawley rat assessed as tail flick latency at 0.1 to 10 mg/kg administered through oral gavage up to 48 hrs by tail-flick assay. The class given is functional, organism-based. In short, it runs like this:
as §3

A short description of series [10]: Toxicity in naive Sprague-Dawley rat assessed as motor incoordination at 0.1 to 10 mg/kg administered through oral gavage after 2 to 48 hrs by rotarod test. The class given is organism-based. The following applies: in vivo. The method, boiled down: (§4)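 Rats were trained 72 h earlier (3 sessions, 24 h apart) to stay ≥180 s on an accelerating rotarod (4–40 rev over 5 min). Time on rod was recorded to a 3 min cutoff, 1 h pre-dose and 2, 6, 24 and 48 h after ip or oral gavage dosing. Values are peak effect minus vehicle; n = 6–8; blinded.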
In general terms: Falling from the rotarod earlier than controls is read as motor impairment.

A short description of series [11]: Toxicity in naive Sprague-Dawley rat assessed as hypothermia at 0.1 to 10 mg/kg administered through oral gavage after 2 to 48 hrs by core temperature test. The class given is organism-based. The note with it: in vivo. The method, boiled down:
(§5)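 Naïve rats were acclimated to a restrainer (two 5-min sessions 20 min apart). Core temperature was taken before and 2, 6, 24 and 48 h after ip (DMSO/Cremophor EL/saline) or oral gavage (DMSO in 20% condensed milk) dosing. Dose-response points are mean peak effect minus vehicle; n = 6–8 rats; blinded.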

Series [12] can be described thus: Toxicity in naive Sprague-Dawley rat assessed as immobility at 0.1 to 10 mg/kg administered through oral gavage after 2 to 48 hrs by catalepsy ring test. The series is classed as organism-based. The note with it: in vivo. The method, boiled down:
(§6)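 In the ring immobility test, forepaws were placed on a 12 cm horizontal ring with hindpaws just touching the bench. Time to move off was recorded, 100 s cutoff. Testing was pre-dose and 2, 6, 24 and 48 h after ip or oral gavage dosing. Values are peak effect minus vehicle; n = 6–8; blinded.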

The target in series [13] is T2, Cannabinoid receptor 2. As to the kind of experiment: Displacement of [3H]-CP55940 from human CB2 receptor. In short, it runs like this:
as §2

Series [14] has as its target Cannabinoid receptor 1 (Rattus norvegicus, UniProt P20272). As to the kind of experiment: Displacement of [3H]-CP55940 from rat CB1 receptor.
The subject of series [15] is Rattus norvegicus. As to the kind of experiment: Analgesic activity in naive Sprague-Dawley rat assessed as tail flick latency at 0.01 mg/kg, ip up to 48 hrs by tail-flick assay. The class given is functional, organism-based. In short, it runs like this:
as §3

Series [16] can be described thus: Toxicity in naive Sprague-Dawley rat assessed as motor incoordination at 0.01 mg/kg, ip after 2 to 48 hrs by rotarod test. The class given is organism-based. The note with it: in vivo. In short, it runs like this: as §4
Series [17] can be described thus: Toxicity in naive Sprague-Dawley rat assessed as hypothermia at 0.01 mg/kg, ip after 2 to 48 hrs by core temperature test. The following applies: in vivo. The class given is organism-based. The method, boiled down:
as §5

Series [18] is described as follows: Toxicity in naive Sprague-Dawley rat assessed as immobility at 0.01 mg/kg, ip by after 2 to 48 hrs by catalepsy ring test. The series is classed as organism-based. The following applies: in vivo. The method, boiled down:
as §6

Activity calls are given as the source filed them.

T1 sequence (P21554 whole entry): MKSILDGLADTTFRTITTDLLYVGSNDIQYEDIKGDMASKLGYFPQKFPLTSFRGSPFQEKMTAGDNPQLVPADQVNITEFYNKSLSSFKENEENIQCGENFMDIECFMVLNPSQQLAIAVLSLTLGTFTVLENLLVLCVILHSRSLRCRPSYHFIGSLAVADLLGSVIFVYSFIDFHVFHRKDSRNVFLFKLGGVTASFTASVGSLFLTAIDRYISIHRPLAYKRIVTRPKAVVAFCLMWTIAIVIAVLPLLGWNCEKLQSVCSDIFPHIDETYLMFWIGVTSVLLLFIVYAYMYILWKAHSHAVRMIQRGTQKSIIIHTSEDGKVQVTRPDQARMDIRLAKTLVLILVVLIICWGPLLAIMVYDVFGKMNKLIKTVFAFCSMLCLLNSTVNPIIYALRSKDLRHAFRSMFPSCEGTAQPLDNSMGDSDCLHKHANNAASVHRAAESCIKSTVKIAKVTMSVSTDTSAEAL
T2 sequence (P34972 whole entry): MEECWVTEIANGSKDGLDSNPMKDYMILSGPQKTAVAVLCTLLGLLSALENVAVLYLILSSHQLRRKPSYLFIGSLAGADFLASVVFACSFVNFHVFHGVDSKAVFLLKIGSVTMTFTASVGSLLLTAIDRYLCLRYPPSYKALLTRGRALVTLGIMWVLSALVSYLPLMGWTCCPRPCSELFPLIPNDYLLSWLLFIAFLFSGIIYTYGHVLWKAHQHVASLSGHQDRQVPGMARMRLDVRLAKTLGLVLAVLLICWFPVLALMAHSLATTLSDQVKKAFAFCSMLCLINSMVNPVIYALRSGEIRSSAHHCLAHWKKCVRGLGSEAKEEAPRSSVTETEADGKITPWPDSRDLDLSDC
Chain of Cannabinoid receptor 1 (Rattus norvegicus, UniProt P20272) (P20272 whole entry): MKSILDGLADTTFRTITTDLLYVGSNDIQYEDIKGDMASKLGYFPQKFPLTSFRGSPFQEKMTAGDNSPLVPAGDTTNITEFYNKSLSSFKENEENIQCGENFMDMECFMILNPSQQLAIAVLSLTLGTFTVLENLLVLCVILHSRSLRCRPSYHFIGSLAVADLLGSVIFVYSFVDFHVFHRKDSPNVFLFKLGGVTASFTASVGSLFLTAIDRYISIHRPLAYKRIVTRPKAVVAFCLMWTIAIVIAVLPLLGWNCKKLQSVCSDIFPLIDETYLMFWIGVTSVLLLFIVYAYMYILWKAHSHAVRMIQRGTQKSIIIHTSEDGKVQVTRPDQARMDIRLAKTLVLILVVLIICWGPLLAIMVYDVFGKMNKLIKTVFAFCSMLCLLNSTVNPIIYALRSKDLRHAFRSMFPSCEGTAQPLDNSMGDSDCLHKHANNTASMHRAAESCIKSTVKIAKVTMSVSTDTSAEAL

In general, EC50 refers to the midpoint of the concentration-response curve. In general, Emax refers to the size of the effect at its maximum, as opposed to the concentration needed. On to `C1=C(CCN2CCOCC2)c2ccccc2/C1=C/c1cccc2ccccc12`, for which, in series [1], the result was Active. Also, in [2], the Ratio was 0.001. For the same molecule, the results for the EC50 in series [3] and in series [4] were 257 nM and 138 nM, respectively. The figures for the Emax in [3] and in series [4] were 103% and 27%, respectively. The Stability worked out at 98.5% in series [5] and 22.5% in series [6].
By Ki is commonly meant the dissociation constant of the complex between target and ligand, obtained from inhibition or displacement. `CCCCCn1cc(C(=O)c2ccc(C(=O)O)c3ccccc23)c2ccccc21`: in series [7], the Ki is above 10000 nM.
Take `CCCCCn1cc(C(=O)c2cccc3ccccc23)c2cc(F)ccc21`: the Stability in series [5] worked out at 99%; in [6] it was 13%.
In series [7], `O=C(O)CCCn1cc(C(=O)c2cccc3ccccc23)c2ccccc21` gave a Ki above 10000 nM.
`C1=C(CCN2CCOCC2)c2ccccc2/C1=C/c1ccco1` registered a Ki in series [7] above 10000 nM.
In series [7], `COc1ccc(C(=O)c2c(C)n(CC[N+]3(C)CCOCC3)c3ccccc23)cc1` displayed a Ki above 10000 nM.
As for `CCc1ccc(/C=C2\C=C(CCN3CCOCC3)c3ccccc32)c2ccccc12`, the result in series [8] and in [9] was Active. In addition, the EC50 in series [3] was 141 nM; in series [4] it was 163 nM. Further, the Emax in series [3] was 121%; in [4], 59%. Moreover, the Activity entry in [10], in series [11] and in series [12] was “Non-Toxic” throughout.
Molecule `O=C(O)CCCCn1cc(C(=O)c2cccc3ccccc23)c2ccccc21` showed a Ki in series [7] above 10000 nM.
Same read-out and setting: as for `CCCCCCC1=C/C(=C\c2cccc3ccccc23)c2ccccc21`, the figure is 436 nM.
Take `COc1ccc(/C=C2\C=C(CCN3CCOCC3)c3ccccc32)c2ccccc12`: the outcome in [1], in series [8] and in series [9] was Active. In addition, the affinity in [13], expressed as Ki, was 4.07 nM. The 50% effective concentration (EC50) worked out at 196 nM in series [3] and 194 nM in series [4]. Besides, the figures for the Emax in series [3] and in series [4] were 114% and 52%, respectively. In addition, the Stability worked out at 100% in series [5] and 43% in series [6]. In addition, the Activity result in series [10], in [11] and in [12] was “Non-Toxic” each time.
In [14], `COc1ccc(C(=O)c2c(C)n(CCN3CCOCC3)c3ccccc23)cc1` [PRAVADOLINE] came in with a Ki of 2510 nM.
As for `CCCCCn1cc(C(=O)c2cccc3ccccc23)c2c(F)cccc21`, the Stability in [5] was 69%; in [6], 5%.
`C[N+]1(CCn2cc(C(=O)c3cccc4ccccc34)c3ccccc32)CCOCC1` registered an inhibitory constant (Ki) in [7] above 10000 nM.
In series [3], `CCCCCn1cc(C(=O)c2cccc3ccccc23)c2cccc(F)c21` returned an EC50 of 104 nM. Also, the Emax in [3] was found to be 79%. Also, the Stability stood at 97% in series [5] and 50% in [6].
Take `C1=C(CCN2CCOCC2)c2ccccc2/C1=C/c1ccc2c3c(cccc13)CC2`: in series [2], the Ratio is reported as 0.0014. In [4], this molecule came in with an EC50 of 594 nM and an Emax of 20%.
Take `CCCCCn1cc(C(=O)c2cccc3ccccc23)c2ccc(F)cc21`: the Stability came out at 80% in series [5] and 30% in [6].
Consider `CCCCCCC(C)(C)c1cc(O)c2c(c1)OC(C)(C)[C@@H]1CC=C(CO)C[C@@H]21`, for which the result in series [8], in [9] and in [15] was Active. Also, the Activity result in series [16], in [17] and in [18] was “Toxic” throughout.
`CCCCCCC1=C/C(=C\c2ccccc2)c2ccccc21` returned a Ki in series [7] of 4410 nM. This lies in the single-digit micromolar range.

The values above are taken from ChEMBL document CHEMBL4431329, “Peripherally Selective Cannabinoid 1 Receptor (CB1R) Agonists for the Treatment of Neuropathic Pain” (J Med Chem, 2016).
